# CHRM5 PAM: human M5 muscarinic receptor positive allosteric modulators, primary screen, CHO-K1 cells, Fluo-8 calcium fluorescence. Muscarinic acetylcholine receptor M5 (Homo sapiens), P08912. CHO-K1 hM5, ACh EC20 PAM; 0% = ACh EC20, 100% = ACh EC100. activation, % at 3 µM. 360,000 compounds, 0.3% hits. AID 624038, 2012;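 active = activation above the run cutoff, the mean activation of all test compounds plus 3 SD, cut at about 18% in these data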
#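 Test system: CHO-K1 hM5 cells / Doses: single-point, 3 µM nominal / Times: Post-acetylcholine fluorescence recording 140 s / Technique: Fluo-8 calcium fluorescence / Measure: Max/basal fluorescence ratio as % of EC20–EC100 ACh window / Benchmarks: low control EC20 acetylcholine (0%), high control EC100 acetylcholine (100%) / Replicates: one well per compound, no replicates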
# CHRM4 antagonist: human M4 muscarinic receptor antagonists, primary screen, CHO cells, Fluo-8 calcium fluorescence; CHO-hM4 cells, ACh EC80; inhibition, % at 3 µM; 360,000 compounds, 0.73% hits; AID 624125, 2012;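 active = inhibition above its plate's cutoff, the mean inhibition of sample wells plus 3 SD, cut at about 27% in these data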;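 note: 0% = acetylcholine EC80 with DMSO and 100% = DMSO without agonist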
# Target sequence (P08173 whole entry, looked up): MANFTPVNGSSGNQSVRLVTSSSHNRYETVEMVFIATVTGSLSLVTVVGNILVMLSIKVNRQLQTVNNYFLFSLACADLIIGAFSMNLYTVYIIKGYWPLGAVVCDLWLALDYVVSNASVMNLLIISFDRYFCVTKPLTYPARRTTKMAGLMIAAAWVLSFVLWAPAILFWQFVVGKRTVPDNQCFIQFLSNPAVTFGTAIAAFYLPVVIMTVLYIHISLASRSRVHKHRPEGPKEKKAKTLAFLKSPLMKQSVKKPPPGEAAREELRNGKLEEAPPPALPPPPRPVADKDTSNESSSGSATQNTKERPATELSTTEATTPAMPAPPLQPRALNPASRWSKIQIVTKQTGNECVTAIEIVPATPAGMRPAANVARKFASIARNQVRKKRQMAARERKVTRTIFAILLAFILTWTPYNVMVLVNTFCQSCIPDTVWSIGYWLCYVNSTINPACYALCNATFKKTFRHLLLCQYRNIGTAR
# CHRM5 antagonist: human M5 muscarinic receptor antagonists, primary screen, CHO cells, Fluo-8 calcium fluorescence; Muscarinic acetylcholine receptor M5 (Homo sapiens), P08912; CHO-hM5 cells, ACh EC80; inhibition, % at 3 µM; 360,000 compounds, 0.59% hits; AID 624040, 2012;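 active = inhibition above a per-plate cutoff, the mean of that plate's test compounds plus 3 SD, cut at about 27% in these data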;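 note: 0% = acetylcholine EC80 with DMSO and 100% = DMSO without agonist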
# CHRM4 agonist: human M4 muscarinic receptor agonists, primary screen, CHO-K1 cells, Fluo-8 calcium fluorescence; 360,000 compounds, 0.14% hits; AID 624127, 2012; activation, % at 3 µM; Muscarinic acetylcholine receptor M4 (Homo sapiens), P08173; CHO-K1 hM4/Gqi5; vehicle 0%, full acetylcholine response 100%;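 active = activation above the run mean over all test wells plus 3 SD, cut at about 32% in these data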;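 note: peak over basal fluorescence ratio per well then scaled between controls; 0% = DMSO wells and 100% = acetylcholine at EC100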
# CHRM4 PAM: human M4 muscarinic receptor positive allosteric modulators, primary screen, CHO-K1 cells, Fluo-8 calcium fluorescence; Muscarinic acetylcholine receptor M4 (Homo sapiens), P08173; CHO-K1 hM4/Gqi5, ACh EC20; 0% = ACh EC20, 100% = maximal ACh; activation, % at 3 µM; 360,000 compounds, 0.4% hits;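 active = activation above its plate's cutoff, the mean activation of sample wells plus 3 SD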
# CHRM5 agonist: human M5 muscarinic receptor agonists, primary screen, CHO-K1 cells, Fluo-8 calcium fluorescence. CHO-K1 hM5 cells; 0% DMSO wells, 100% maximal acetylcholine response. activation, % at 3 µM. 360,000 compounds, 0.19% hits. AID 624037, 2012;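 active = activation above the run's mean over test compounds plus 3 SD, cut at about 23% in these data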;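 note: signal is peak over basal fluorescence ratio across the kinetic read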
# * = called active by the depositor; x = no result given. Rows were chosen to be rich in hits. Some 1.8% of all compounds tested hit in one or more screens of this group.
SMILES,CHRM5 PAM,CHRM4 antagonist,CHRM5 antagonist,CHRM4 agonist,CHRM4 PAM,CHRM5 agonist
OCC1(Cc2ccccc2)CCCN(Cc2cn[nH]c2-c2ccccc2)C1 (stereo unspecified),-16.6,2.8,31.6*,15.2,-10.9,-2.4
COC(=O)c1cc(Br)ccc1NC(=O)CSCc1c(C)noc1C,-6.3,8.2,11.9,1.3,-2.5,-1.9
Cc1ccc(-c2csc(N3CCC(NS(=O)(=O)c4ccc5c(c4)OCCO5)CC3)n2)cc1,-21.1,21.3,28.1*,9.9,-10.2,3.8
COc1cc2c(cc1OC)CN(C(=O)c1cccc(S(=O)(=O)N(C)C)c1)CC2,14.1,29.2*,-4.7,1.1,17.4,5.5
CC(C)(C)c1ccc(C(O)CCCN2CCC(C(O)(c3ccccc3)c3ccccc3)CC2)cc1 (stereo unspecified),-6.7,13.6,10.4,19.9,-11.5,5.0
CCC1OC(C(C)C)Cc2[nH][nH]c(=O)c21 (stereo unspecified),4.0,7.4,10.0,-0.2,0.2,2.6
Cc1ccc2c(Cl)cc(Cl)c(OCC(=O)NCCc3ccccn3)c2n1,3.8,76.8*,5.3,4.5,-1.4,-0.9
CCc1cccc(NC(=O)C2CCCN2S(=O)(=O)c2ccc3c(c2)CC(C)N3C(C)=O)c1 (stereo unspecified),-0.5,-19.0,0.2,3.4,9.5,0.1
COCCN(CC(=O)NC1CCCCC1)C(=O)/C=C/C(=O)c1ccc(OC)cc1O,9.8,18.0,12.5,2.3,-4.9,3.5
Cc1cccc(N2CCN(C(=O)CCC(=O)N3CC(C)Oc4ccc(C)cc43)CC2C)c1 (stereo unspecified),-7.8,100.5*,2.8,11.9,-18.7,1.5
O=C(C1=C[C@H](c2coc3ccccc3c2=O)C[C@H](OCCCCO)O1)N1CCN(Cc2ccccc2)CC1,-25.4,-1.7,62.5*,4.5,-3.3,-9.3
CN(C)S(=O)(=O)c1ccc(NC(=O)c2cc(-c3cccs3)nc3ccccc23)cc1,-21.1,34.4*,22.5,22.0,-37.9,2.5
Fc1ccc(/C=N/N2CCN(Cc3ccccc3)CC2)cc1,0.8,-6.0,11.6,-0.5,3.4,-3.0
CCOC(=O)C1CCC(CNCc2ccccc2C)CC1 (stereo unspecified),-8.5,34.1*,0.2,1.7,-24.0,-17.0
O=C(Nc1ccccc1)Nc1ccc2c(c1)CCC2,-10.1,1.6,22.1,11.4,-11.4,0.2
C=CCNC(=S)N/N=C/c1ccc(C)cc1C,21.2*,-11.4,-14.6,-1.1,6.4,1.1
O=C1C=CC(=O)N1c1ccccc1N1C(=O)C=CC1=O,-2.5,-1.2,0.5,2.8,3.7,5.0
CC(C)(C)NS(=O)(=O)c1ccc(NC(=O)Cc2ccccc2[N+](=O)[O-])cc1,1.3,-4.6,-13.2,8.9,19.8*,0.0
COc1ccc(CCN(C)C(=O)CSc2nc3ccccc3c(=O)n2CC2CCCO2)cc1OC (stereo unspecified),-5.4,-14.5,-0.5,4.3,14.3,-1.9
O=C1CC(=O)CC(c2ccccc2)C1,-2.1,-2.2,-3.2,0.6,-1.9,1.9
C=CCN1C(=O)/C(=C/c2ccc(OC(C)=O)c(OCC)c2[N+](=O)[O-])SC1=S,-8.4,11.6,17.7,13.4,-1.3,16.0
CC(C)(C)CN1CCC(Oc2cccc(C(=O)NCCCOc3cccnc3)c2)CC1,-11.4,68.0*,37.8*,3.9,-14.6,-7.7
Cn1c(=O)[nH]c(=O)c2c1nc([N+](=O)[O-])n2Cc1ccccc1,3.8,-24.1,1.5,1.3,40.6*,7.0
COc1cccc(NC(=O)C2(C)CCN2CCc2ccccc2)c1 (stereo unspecified),-1.0,-7.2,-1.3,-1.0,7.1,9.0
Cn1c(N)nc(N)c(NC=O)c1=O,-4.3,-8.4,7.8,1.1,1.8,2.0
SMILES,CHRM5 PAM,CHRM4 antagonist,CHRM5 antagonist,CHRM4 agonist,CHRM4 PAM,CHRM5 agonist
O=C1CCCN2N=C(SCC(=O)Nc3cccc(C(F)(F)F)c3)SC2=N1,-12.8,12.1,35.9*,13.8,-14.3,5.8
O=C1C(SCCO)=C(SCCO)C(=O)c2ccccc21,-2.3,61.1*,38.2*,12.9,-12.2,17.1
CCOc1ccc(/C=C2/SC(=S)N(C(C(=O)O)c3ccccc3)C2=O)cc1OCC (stereo unspecified),3.5,0.3,-4.8,0.5,3.9,-1.9
Cc1ccc(CN(C)C(=O)C2CCC(=O)N(CCc3ccccc3)C2)o1 (stereo unspecified),4.4,-8.8,-13.4,3.9,-1.3,-2.0
COCCN1CCC(CNCc2c(C(=O)N3CCCCC3)nc3c(C)cccn23)C1 (stereo unspecified),23.0*,-5.2,-2.9,1.0,-0.3,6.3
COc1ccc(NC(=O)CSc2ncnc3c2cnn3Cc2ccccc2)cc1OC,-10.6,28.6*,13.3,4.7,14.2,0.1
N#C/C(=C\c1ccccc1)C(=O)NNS(=O)(=O)c1ccc(Br)cc1,18.9*,-0.8,4.3,0.8,6.7,2.4
COc1ccc(C(=O)c2coc3ccc(OC(C)=O)cc23)cc1,-10.3,5.4,29.2*,2.6,-7.5,-4.3
O=C(NCc1cccc(F)c1)c1cccc2c1C(=O)c1ccc(N3CCCC3)cc1S2(=O)=O,-36.2,12.7,16.6,79.7*,-16.2,35.2*
C=CCn1c(SCC(=O)N2CCC(C)CC2)nc2c([nH]c3ccccc32)c1=O,0.9,-2.2,-3.5,2.2,0.6,-0.3
Nc1nc(N2CCCCC2)nc2ccccc12,-22.9,21.5,16.3,0.9,-18.8,-8.0
Cc1ccc(S(=O)(=O)CCc2nc3ccccc3[nH]2)cc1,-1.2,0.6,10.0,1.9,-6.2,0.4
CCc1nc2c(OCc3ccccc3C(=O)OC)cccn2c1N(C)C(=O)CC(C)C,-3.1,-2.7,-3.0,1.9,-1.7,-1.9
COc1ccc(CC(=O)NC(=S)Nc2cccc(C)c2)cc1,5.2,5.4,5.5,29.1,-19.9,29.6*
COC(=O)C1=CN(c2ccc(OC)cc2)C=C(C(=O)OC)C1c1ccc([N+](=O)[O-])cc1,11.0,-8.9,-2.9,0.1,20.0*,-6.7
Cc1ccccc1CN1C(=O)c2ccccc2C1c1nnnn1C(C)C (stereo unspecified),1.5,-10.0,-1.2,0.5,17.0,-3.3
CC(C)C1C(=O)N(Cc2cn(CCC3OCCO3)nn2)CCS(=O)(=O)N1Cc1ccc(-c2ccc(F)cc2Cl)cc1 (stereo unspecified),-4.2,-6.0,-0.8,7.9,-6.7,-3.1
